Type in all cases: functional
Experiment [1] deals with Helicobacter pylori. Nature of the experiment: Antibacterial activity against Helicobacter pylori SS1 assessed as inhibition of visible growth after 96 hrs by agar dilution method. The following applies: SS1, 96 h. In short, it runs like this: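 Agar dilution on Columbia Blood Agar Base with 7% defibrinated sheep blood; compounds dissolved in minimal DMSO, two-fold serial dilutions mixed into medium. Inoculum: cells in saline at 10⁸ CFU/mL. Incubated 37 °C, 96 h, 5% O₂/10% CO₂/85% N₂. DMSO-only blank and metronidazole positive control run alongside. MIC = lowest concentration completely inhibiting visible growth.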

The test system of experiment [2] is Trichophyton rubrum. Nature of the experiment: Antifungal activity against Trichophyton rubrum after 48 hrs. In short, it runs like this: (§1)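 Fungi grown in Sabouraud dextrose broth at 37 °C for 48 h with compounds and positive control dissolved in DMSO; DMSO-only cultures served as blank controls.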
A short description of experiment [3]: Antifungal activity against Saccharomyces sake after 48 hrs. The note with it: Saccharomyces sp. In short, it runs like this:
as §1

For experiment [4], the system named is Pseudomonas aeruginosa. Nature of the experiment: Antibacterial activity against Pseudomonas aeruginosa ATCC 14502 after 18 hrs. The following applies: ATCC 14502, 18 h.
Experiment [5] concerns Shigella flexneri. Nature of the experiment: Antibacterial activity against Shigella flexneri F2a after 18 hrs.
Experiment [6] deals with Bacillus subtilis. The experiment can be described thus: Antibacterial activity against Bacillus subtilis CMCC 63501 after 18 hrs. The following applies: CMCC 63501, 18 h.
For experiment [7], the system named is Candida albicans. Nature of the experiment: Antifungal activity against Candida albicans ATCC 1600 after 48 hrs. The note with it: ATCC 1600, 48 h. In short, it runs like this:
as §1

The test system of experiment [8] is Micrococcus luteus. Nature of the experiment: Antibacterial activity against Micrococcus luteus ATCC 9341 after 18 hrs. The following applies: ATCC 9341, 18 h.
The subject of experiment [9] is Staphylococcus epidermidis. Nature of the experiment: Antibacterial activity against Staphylococcus epidermidis ATCC 12228 after 18 hrs. The following applies: ATCC 12228, 18 h.
The subject of experiment [10] is Nannizzia gypsea. Nature of the experiment: Antifungal activity against Microsporum gypseum after 48 hrs. In short, it runs like this: as §1
In experiment [11] the test system is Staphylococcus aureus. The experiment can be described thus: Antibacterial activity against Staphylococcus aureus ATCC 25923 after 18 hrs. The note with it: ATCC 25923, 18 h.
Experiment [12] deals with Escherichia coli. The experiment can be described thus: Antibacterial activity against Escherichia coli ATCC 25922 after 18 hrs. The note with it: ATCC 25922, 18 h.

Structures are written as SMILES. Converted amounts (≈) assume the structure as drawn.

This note sets out measurements from ChEMBL document CHEMBL1287650, “Structural modification of a specific antimicrobial lead against Helicobacter pylori discovered from traditional Chinese medicine and a structure-activity relationship study” (2010).

Broadly, the MIC is the smallest concentration in the dilution series that meets the test's criterion for growth inhibition.

Regarding `COCc1c2ccoc2c(OC)c2oc(=O)ccc12`, the minimal inhibitory concentration (MIC) in experiment [1] is greater than 50 µg/mL.

For the molecule `CCOCc1c2ccoc2c(OC)c2oc(=O)ccc12`, in experiment [1], the MIC was greater than 50 µg/mL.

As to `COc1c2occc2c([N+](=O)[O-])c2ccc(=O)oc12`, the minimal inhibitory concentration (MIC) in [2] is greater than 64 µg/mL; in [3] it was greater than 64 µg/mL; in experiment [4], greater than 64 µg/mL; in experiment [5] it was greater than 64 µg/mL; in experiment [6] it was greater than 64 µg/mL; in [1], 1.56 µg/mL (≈ 5.97 µM). Also, the minimal inhibitory concentration (MIC) in experiment [7], in experiment [8], in experiment [9], in experiment [10], in experiment [11] and in experiment [12] was greater than 64 µg/mL in each case. Consider `O=Cc1cc(=O)oc2cc3occc3cc12`, for which, in experiment [1], the MIC came to 1.56 µg/mL (≈ 7.28 µM). As to `COc1c2occc2c(CCl)c2ccc(=O)oc12`, the minimum inhibitory concentration (MIC) in experiment [1] amounted to 25 µg/mL (≈ 94.5 µM).

`COc1ccc(NCc2c3ccoc3c(OC)c3oc(=O)ccc23)cc1`: the minimal inhibitory concentration (MIC) in [1] came to 12.5 µg/mL (≈ 35.6 µM). On the same count and under the same terms, the value for `O=c1ccc2cc3cc(CCl)oc3cc2o1` was greater than 50 µg/mL; that for `COc1c2occc2cc2ccc(=O)oc12` [METHOXSALEN] was 25 µg/mL (≈ 116 µM). In the case of `COc1ccc(NS(=O)(=O)c2c3ccoc3c(OC)c3oc(=O)ccc23)cc1`, the MIC in experiment [1] was greater than 50 µg/mL. In the case of `O=c1ccc2cc3ccoc3cc2o1` [PSORALEN], the minimal inhibitory concentration (MIC) is greater than 64 µg/mL in experiment [2]; greater than 64 µg/mL in experiment [3]; greater than 64 µg/mL in experiment [4]; greater than 64 µg/mL in [5]; greater than 64 µg/mL in [6]; 6.25 µg/mL (≈ 33.6 µM) in [1]. The minimum inhibitory concentration (MIC) in experiment [7], in experiment [8], in [9], in [10], in [11] and in experiment [12] was greater than 64 µg/mL in each case.

With `Cc1ncc([N+](=O)[O-])n1CCO` [METRONIDAZOLE], the MIC in experiment [1] was 0.5 µg/mL (≈ 2.92 µM).

`O=c1cc(C(F)(F)F)c2cc3ccoc3cc2o1`: the MIC in [1] is 12.5 µg/mL (≈ 49.2 µM). In the case of `CCCOCc1c2ccoc2c(OC)c2oc(=O)ccc12`, in [1], the minimal inhibitory concentration (MIC) was greater than 50 µg/mL. Still for that read-out and setting: as for `Cc1c2ccoc2cc2oc(=O)ccc12`, the figure is 12.5 µg/mL (≈ 62.4 µM). Regarding `COc1c2occc2c(N)c2ccc(=O)oc12`, in [1], the MIC was determined as 25 µg/mL (≈ 108 µM). On the same count and under the same terms, as for `O=c1ccc2cc3cc([N+](=O)[O-])oc3cc2o1`, the figure is 3.12 µg/mL (≈ 13.5 µM).

As for `CCCCOCc1cc2cc3ccc(=O)oc3cc2o1`, the MIC in [1] is 50 µg/mL (≈ 184 µM). The same measure, in the same setting: as for `O=c1ccc2cc3ccoc3c(O)c2o1` [XANTHOTOXOL], the figure is greater than 50 µg/mL; as for `CCCc1cc(=O)oc2cc3occc3cc12`, 12.5 µg/mL (≈ 54.8 µM). Same read-out and setting: the value for `CCN(CC)Cc1c2ccoc2c(OC)c2oc(=O)ccc12` was greater than 50 µg/mL; that for `COc1c2occc2c(S(=O)(=O)Nc2ccc([N+](=O)[O-])cc2)c2ccc(=O)oc12` was greater than 50 µg/mL; that for `COc1c2occc2c(/N=C/c2ccccc2)c2ccc(=O)oc12` was greater than 50 µg/mL. The same measure, in the same setting: as for `O=c1ccc2cc3cc(Cl)oc3cc2o1`, the figure is 6.25 µg/mL (≈ 28.3 µM); as for `CCc1cc(=O)oc2cc3occc3cc12`, 6.25 µg/mL (≈ 29.2 µM). For the molecule `Cc1coc2cc3oc(=O)ccc3cc12`, the minimal inhibitory concentration (MIC) in experiment [1] stood at 12.5 µg/mL (≈ 62.4 µM).

For the molecule `CC(=O)Oc1c2occc2cc2ccc(=O)oc12`, the minimum inhibitory concentration (MIC) in experiment [1] is greater than 50 µg/mL.

For `CC(=O)OCc1cc(=O)oc2cc3occc3cc12`, in experiment [1], the MIC is 1.56 µg/mL (≈ 6.04 µM). On the same count and under the same terms, the value for `COc1c2occc2c(S(=O)(=O)OC)c2ccc(=O)oc12` was greater than 50 µg/mL; that for `CCN(CC)Cc1cc2cc3ccc(=O)oc3cc2o1` was greater than 50 µg/mL.

`COc1c2occc2c(S(=O)(=O)Oc2ccccc2)c2ccc(=O)oc12`: in experiment [1], the MIC was greater than 50 µg/mL.

For the molecule `CCN(CC)S(=O)(=O)c1c2ccoc2c(OC)c2oc(=O)ccc12`, in experiment [1], the MIC was greater than 50 µg/mL. Same read-out and setting: as for `O=c1ccc2c([N+](=O)[O-])c3ccoc3c(O)c2o1`, the figure is 25 µg/mL (≈ 101 µM). Regarding `O=c1ccc2cc3cc(Br)oc3cc2o1`, in [1], the MIC is 6.25 µg/mL (≈ 23.6 µM). Same read-out and setting: the value for `COc1c2occc2c(S(N)(=O)=O)c2ccc(=O)oc12` was greater than 50 µg/mL. Turning to `COCc1cc2cc3ccc(=O)oc3cc2o1`, in experiment [1], the MIC was found to be 50 µg/mL (≈ 217 µM). Still for that read-out and setting: as for `CCOCc1cc2cc3ccc(=O)oc3cc2o1`, the figure is greater than 50 µg/mL; as for `COc1c2occc2c(CNc2ccc([N+](=O)[O-])cc2)c2ccc(=O)oc12`, greater than 50 µg/mL; as for `CCOC(=O)COc1c2occc2cc2ccc(=O)oc12`, greater than 50 µg/mL.

As for `Cc1cc(=O)oc2cc3occc3cc12`, the MIC in experiment [2] is greater than 64 µg/mL; in experiment [3] it was greater than 64 µg/mL; in experiment [4], greater than 64 µg/mL; in experiment [5] it was greater than 64 µg/mL; in [6] it was greater than 64 µg/mL; in experiment [1], 0.39 µg/mL (≈ 1.95 µM). Besides, the MIC in [7], in experiment [8], in experiment [9], in [10], in experiment [11] and in [12] was greater than 64 µg/mL in each case. On to `CCCCOCc1c2ccoc2c(OC)c2oc(=O)ccc12`, for which the minimal inhibitory concentration (MIC) in experiment [1] stood at 50 µg/mL (≈ 165 µM). On the same count and under the same terms, as for `O=C(O)COc1c2occc2cc2ccc(=O)oc12`, the figure is greater than 50 µg/mL; as for `COc1c2occc2c(Cl)c2ccc(=O)oc12`, greater than 50 µg/mL; as for `O=c1cc(CBr)c2cc3ccoc3cc2o1`, 1.56 µg/mL (≈ 5.59 µM).

Regarding `O=c1cc(-c2ccccc2)c2cc3ccoc3cc2o1`, the MIC in [1] was determined as 12.5 µg/mL (≈ 47.7 µM). Still for that read-out and setting: the value for `COc1c2occc2c(Br)c2ccc(=O)oc12` was greater than 50 µg/mL; that for `CCOc1c2occc2cc2ccc(=O)oc12` was greater than 50 µg/mL. Still for that read-out and setting: the value for `CC(=O)Oc1c2occc2c([N+](=O)[O-])c2ccc(=O)oc12` was 25 µg/mL (≈ 86.4 µM). For `O=c1cc(CO)c2cc3ccoc3cc2o1`, in experiment [1], the MIC amounted to 0.78 µg/mL (≈ 3.61 µM). On the same count and under the same terms, the value for `CC(=O)OCc1cc2cc3ccc(=O)oc3cc2o1` was greater than 50 µg/mL.
